Data reported in paper PMC9670593 (Journal of Molecular Liquids, 2022).
≈ marks a conversion by molar mass, not a printed value. Where “and” joins values, the source holds several entries; their conditions need not be identical. Equal values may be shown once. Read-outs that look alike come from different tables or passages of the source.

Legend:
Escherichia coli = settings: cited from earlier work
[1] = system: MCF-7: a human breast cancer cell line; assay: Cytotoxicity MTT assay, MCF-7; type: cell-based; settings: for IC50 MCF-7: means ± SD, n = 3; for IC50: read-out: IC50 MCF-7
Method in brief: (§1)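 Cells were kept in DMEM with 0.2 % sodium bicarbonate and 10 % FBS at 37 °C, 5 % CO2, humidified. Only batches above 98 % trypan-blue viability were used. 10,000 cells/well adhered 24 h before treatment. MTT (5 mg/ml PBS stock, 10 μl per 100 μl) was added for 4 h, formazan dissolved in DMSO and read at 550 nm. Background-corrected survival = ODt/ODc ×100 versus untreated controls; IC50 taken from dose–response curves; cisplatin reference.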

[2] = system: Escherichia coli (ATCC: 25922); assay: Antibacterial minimal inhibitory concentration; type: cell-based; settings: 24 h; for Minimum Inhibition concentration (MIC): E. coli
Method in brief: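 Test compounds were stocked at 20 mg/mL in DMSO. Ampicillin was run as standard drug and DMSO as negative control. MIC reported in μM.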

[3] = system: HEK293: human embryonic kidney cells; assay: Cytotoxicity MTT assay, HEK293 normal cells; type: cell-based; settings: for IC50 HEK293: MTT, normal cell line, means ± SD, n = 3
Method in brief: as §1

[4] = target: Human serum albumin (HSA) (Homo sapiens, UniProt P02768); assay: HSA binding, fluorescence quenching titration; settings: slope of Fo/F vs [metal complex]
Human serum albumin (HSA), sequence (P02768 25-609): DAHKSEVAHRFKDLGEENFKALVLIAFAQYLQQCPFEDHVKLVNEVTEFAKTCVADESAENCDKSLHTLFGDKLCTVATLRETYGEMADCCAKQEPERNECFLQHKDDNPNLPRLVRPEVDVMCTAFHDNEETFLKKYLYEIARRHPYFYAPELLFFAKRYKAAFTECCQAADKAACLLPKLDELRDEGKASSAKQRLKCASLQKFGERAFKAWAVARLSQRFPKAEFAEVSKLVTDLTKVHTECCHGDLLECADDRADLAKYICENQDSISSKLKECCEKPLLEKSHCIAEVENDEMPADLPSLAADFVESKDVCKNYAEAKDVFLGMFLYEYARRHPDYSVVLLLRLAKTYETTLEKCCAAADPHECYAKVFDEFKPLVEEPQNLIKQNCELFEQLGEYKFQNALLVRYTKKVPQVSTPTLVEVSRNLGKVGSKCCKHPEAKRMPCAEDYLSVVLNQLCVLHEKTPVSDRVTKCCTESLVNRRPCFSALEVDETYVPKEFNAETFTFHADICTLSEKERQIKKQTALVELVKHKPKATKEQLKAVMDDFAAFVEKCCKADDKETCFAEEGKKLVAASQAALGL
Method in brief: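 HSA concentration fixed spectrophotometrically at 278 nm using ε 35,219 M−1cm−1 (1 cm quartz). Increasing amounts of metal complex were titrated into constant HSA. Tryptophan fluorescence was excited at 280 nm and emission recorded over 300–400 nm. KSV was taken as the slope of the Stern–Volmer plot Fo/F versus [complex].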

[5] = system: HELA: cancerous cervical tumor cells; assay: Cytotoxicity MTT assay, HELA; type: cell-based, human; settings: for IC50 HELA: means ± SD, n = 3; for IC50: read-out: IC50 HELA; for cytotoxic activity class, HELA: class by IC50 (µg/mL)
Method in brief: as §1

[6] = system: Escherichia coli (ATCC: 25922); assay: Antibacterial agar disc diffusion; type: cell-based; settings: for Inhibition zones (mm): 5-mm discs, 100 μg/mL; for Activity index (%): relative to ampicillin; for zone of inhibition at 100 µg/mL: Escherichia coli, read-out: Inhibition zones (mm)
Method in brief: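 E. coli ATCC 25922 grown on Mueller–Hinton agar, 18–24 h at 35 °C. Inoculum adjusted to McFarland 0.5 (1.5x 10^8 CFU/mL) and swabbed as a lawn on Mueller–Hinton plates. Test compounds were stocked at 20 mg in 1 mL DMSO, and 5-mm paper discs were loaded with 100 μg/mL. Inhibition zone diameter was measured against ampicillin as standard, with DMSO as negative control. Assayed twice.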

[7] = Formation stability constant of the complexes; type: physicochemical; settings: metal:ligand 1:2

Row | Molecule | concentration showing complete inhibition of Escherichia coli (Escherichia coli) [µM] | reported growth-inhibiting concentration toward Escherichia coli (Escherichia coli; practical value for more than 24 h) [µM] | IC50 MCF-7 ([1]; MTT) [µg/mL] | IC50 ([1]; MTT) [µM] | Minimum Inhibition concentration (MIC) [2] [µM] | IC50 HEK293 [3] [µg/mL] | fluorescence constant (Kvs; Stern-Volmer quenching constant KSV) with HSA [4] [M⁻¹] | IC50 HELA ([5]; MTT) [µg/mL] | IC50 ([5]; MTT) [µM] | Inhibition zones (mm) [6] [mm] | Activity index (%) [6] [%] | formation stability constant for the complexes [7] | IC50 ([1]; Homo sapiens, MCF7a) | MIC ([2]; Escherichia coli, read-out: Minimum Inhibition concentration (MIC)) [µM] | IC50 ([3]; Homo sapiens, HEK293, read-out: IC50 HEK293) [µg/mL] | IC50 ([5]; Homo sapiens, HeLa) | zone of inhibition at 100 µg/mL [6] [mm] | cytotoxic activity class, MCF-7 ([1]; class by IC50 (µg/mL)) | cytotoxic activity class, HELA [5]
1 | O=[N+]([O-])[O-].[Ag+] [AgNO3] | > 8.5 | 6.5 | – | – | – | – | – | – | – | – | – | – | – | – | – | – | – | – | –
2 | [Ag(NTZ)2]NO3 [NTZ-Ag(I)] | – | – | 39 ± 4 | 50.8 | 5.5 | 660 ± 3 | 3e+06 | 45 ± 2 | 58.7 | 28 | 85 | 4.22 × 10^5 | – | – | – | – | – | – | –
3 | CC(=O)Oc1ccccc1C(=O)Nc1ncc([N+](=O)[O-])s1 [Free NTZ, 2-(acetyloxy)-N-(5-nitro-2-thiazolyl) benzamide, reference compound] | – | – | – | – | – | – | – | – | – | – | 24 | – | 62 µg/mL and 202 µM | 105 (≈ 32.3 µg/mL) | 1050 ± 10 (≈ 3.42 mM) | 78 µg/mL and 254 µM | 8 | – | –
4 | CC1(C)S[C@@H]2[C@H](NC(=O)[C@H](N)c3ccccc3)C(=O)N2[C@H]1C(=O)O [Ampicillin, reference compound] | – | – | – | – | – | – | – | – | – | – | 100 | – | – | – | – | – | 33 | – | –
5 | [Au(NTZ)2]Cl3 [NTZ-Au(III)] | – | – | 25 ± 5 | 27.3 | 27.5 | 675 ± 5 | 7e+06 | 8.9 ± 4 | 9.7 | 12 | 37 | 17.92 × 10^5 | – | – | – | – | – | Moderate | very strong (1–10 (very strong))
6 | [Ru(NTZ)2Cl2]Cl [NTZ-Ru(III)] | – | – | 10.5 ± 2 | 12.8 | 7.5 | 265 ± 5 | 4e+06 | 6.5 ± 3 | 7.9 | 20 | 61 | 34.37 × 10^5 | – | – | – | – | – | – | very strong (1–10 (very strong))
